Test results: ChEMBL document CHEMBL1123551, “3-Pyrroline N-oxide bis(carbamate) tumor inhibitors as analogues of indicine N-oxide” (J Med Chem, 1987)

Legend:
P388 [1] = assay: In vivo antileukemic activity against P388 lymphocytic leukemia at a dose of 30 mg/kg administered intraperitoneally expressed as log of the number of tumor cells (cell kill); format: ADME, organism-based; set-up: dose 30 mg/kg, route intraperitoneal; conditions: mouse, ip
How it was run: (§1)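 P388 tumor inoculated ip. Drug solution in distilled water injected ip as five daily doses, starting 24 h after inoculation; some compounds were given as suspensions made fresh daily and used immediately.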

P388 [2] = assay: In vivo antileukemic activity against P388 lymphocytic leukemia at a dose of 7.5 mg/kg administered intraperitoneally expressed as log of the number of tumor cells (cell kill); format: ADME, organism-based; set-up: dose 7.5 mg/kg, route intraperitoneal; conditions: mouse, ip; how it was run: as §1
P388 [3] = assay: In vivo antileukemic activity against P388 lymphocytic leukemia at a dose of 3.75 mg/kg administered intraperitoneally expressed as log of the number of tumor cells (cell kill); format: ADME, organism-based; set-up: dose 3.75 mg/kg, route intraperitoneal; conditions: mouse, ip; how it was run: as §1
P388 [4] = assay: In vivo antileukemic activity against P388 lymphocytic leukemia at a dose of 3.75 mg/kg administered intraperitoneally expressed as ratio of survival of treated compared to untreated control animals; format: functional, Mus musculus; conditions: route intraperitoneal
How it was run: (§2)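 Drug given ip as a solution in distilled water. Five daily doses, starting 24 h after ip tumor inoculation. % T/C is the survival of treated animals divided by that of untreated controls, expressed as a percent. Log cell kill (KE) is the log of tumor cell number at the end of treatment relative to the start. Weight change of treated animals is recorded relative to controls.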

P388 [5] = assay: In vivo antileukemic activity against P388 lymphocytic leukemia at a dose of 3.75 mg/kg administered intraperitoneally expressed as weight change of treated to control animals; format: functional, Mus musculus; conditions: route intraperitoneal
How it was run: (§3)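 P388 leukemia inoculated ip. Test drug in distilled water given ip once daily for 5 days, beginning 24 h post-inoculation; some compounds were dosed as suspensions prepared fresh daily and used immediately. Read-out is body weight change of treated animals relative to untreated controls.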

P388 [6] = assay: In vivo antileukemic activity against P388 lymphocytic leukemia at a dose of 7.5 mg/kg administered intraperitoneally expressed as weight change of treated to control animals; format: functional, Mus musculus; conditions: route intraperitoneal; how it was run: as §3
P388 [7] = assay: In vivo antileukemic activity against P388 lymphocytic leukemia at a dose of 15 mg/kg administered intraperitoneally expressed as log of the number of tumor cells (cell kill); format: ADME, organism-based; set-up: dose 15 mg/kg, route intraperitoneal; conditions: mouse, ip; how it was run: as §1
P388 [8] = assay: In vivo antileukemic activity against P388 lymphocytic leukemia at a dose of 30 mg/kg administered intraperitoneally expressed as weight change of treated to control animals; format: functional, Mus musculus; conditions: route intraperitoneal; how it was run: as §3
P388 [9] = assay: In vivo antileukemic activity against P388 lymphocytic leukemia at a dose of 7.5 mg/kg administered intraperitoneally expressed as ratio of survival of treated compared to untreated control animals; format: functional, Mus musculus; conditions: route intraperitoneal; how it was run: as §2
P388 [10] = assay: In vivo antileukemic activity against P388 lymphocytic leukemia at a dose of 15 mg/kg administered intraperitoneally expressed as weight change of treated to control animals; format: functional, Mus musculus; conditions: route intraperitoneal; how it was run: as §3
P388 [11] = assay: In vivo antileukemic activity against P388 lymphocytic leukemia at a dose of 15 mg/kg administered intraperitoneally expressed as ratio of survival of treated compared to untreated control animals; format: functional, Mus musculus; conditions: route intraperitoneal; how it was run: as §2
P388 [12] = assay: In vivo antileukemic activity against P388 lymphocytic leukemia at a dose of 30 mg/kg administered intraperitoneally expressed as ratio of survival of treated compared to untreated control animals; format: functional, Mus musculus; conditions: route intraperitoneal; how it was run: as §2
P388 [13] = assay: In vivo antileukemic activity against P388 lymphocytic leukemia at a dose of 100 mg/kg administered intraperitoneally expressed as ratio of survival of treated compared to untreated control animals; format: functional, Mus musculus; conditions: route intraperitoneal; how it was run: as §2
P388 [14] = assay: In vivo antileukemic activity against P388 lymphocytic leukemia at a dose of 100 mg/kg administered intraperitoneally expressed as weight change of treated to control animals; format: functional, Mus musculus; conditions: route intraperitoneal; how it was run: as §3
P388 [15] = assay: In vivo antileukemic activity against P388 lymphocytic leukemia at a dose of 12.5 mg/kg administered intraperitoneally expressed as log of the number of tumor cells (cell kill); format: ADME, organism-based; set-up: dose 12.5 mg/kg, route intraperitoneal; conditions: mouse, ip; how it was run: as §1
P388 [16] = assay: In vivo antileukemic activity against P388 lymphocytic leukemia at a dose of 12.5 mg/kg administered intraperitoneally expressed as ratio of survival of treated compared to untreated control animals; format: functional, Mus musculus; conditions: route intraperitoneal; how it was run: as §2
P388 [17] = assay: In vivo antileukemic activity against P388 lymphocytic leukemia at a dose of 50 mg/kg administered intraperitoneally expressed as weight change of treated to control animals; format: functional, Mus musculus; conditions: route intraperitoneal; how it was run: as §3
P388 [18] = assay: In vivo antileukemic activity against P388 lymphocytic leukemia at a dose of 400 mg/kg administered intraperitoneally expressed as ratio of survival of treated compared to untreated control animals; format: functional, Mus musculus; conditions: route intraperitoneal; how it was run: as §2
P388 [19] = assay: In vivo antileukemic activity against P388 lymphocytic leukemia at a dose of 25 mg/kg administered intraperitoneally expressed as weight change of treated to control animals; format: functional, Mus musculus; conditions: route intraperitoneal; how it was run: as §3
P388 [20] = assay: In vivo antileukemic activity against P388 lymphocytic leukemia at a dose of 100 mg/kg administered intraperitoneally expressed as log of the number of tumor cells (cell kill); format: ADME, organism-based; set-up: dose 100 mg/kg, route intraperitoneal; conditions: mouse, ip; how it was run: as §1
P388 [21] = assay: In vivo antileukemic activity against P388 lymphocytic leukemia at a dose of 200 mg/kg administered intraperitoneally expressed as weight change of treated to control animals; format: functional, Mus musculus; conditions: route intraperitoneal; how it was run: as §3
P388 [22] = assay: In vivo antileukemic activity against P388 lymphocytic leukemia at a dose of 400 mg/kg administered intraperitoneally expressed as weight change of treated to control animals; format: functional, Mus musculus; conditions: route intraperitoneal; how it was run: as §3
P388 [23] = assay: In vivo antileukemic activity against P388 lymphocytic leukemia at a dose of 200 mg/kg administered intraperitoneally expressed as log of the number of tumor cells (cell kill); format: ADME, organism-based; set-up: dose 200 mg/kg, route intraperitoneal; conditions: mouse, ip; how it was run: as §1
P388 [24] = assay: In vivo antileukemic activity against P388 lymphocytic leukemia at a dose of 200 mg/kg administered intraperitoneally expressed as ratio of survival of treated compared to untreated control animals; format: functional, Mus musculus; conditions: route intraperitoneal; how it was run: as §2
P388 [25] = assay: In vivo antileukemic activity against P388 lymphocytic leukemia at a dose of 25 mg/kg administered intraperitoneally expressed as ratio of survival of treated compared to untreated control animals; format: functional, Mus musculus; conditions: route intraperitoneal; how it was run: as §2
P388 [26] = assay: In vivo antileukemic activity against P388 lymphocytic leukemia at a dose of 50 mg/kg administered intraperitoneally expressed as ratio of survival of treated compared to untreated control animals; format: functional, Mus musculus; conditions: route intraperitoneal; how it was run: as §2
P388 [27] = assay: In vivo antileukemic activity against P388 lymphocytic leukemia at a dose of 12.5 mg/kg administered intraperitoneally expressed as weight change of treated to control animals; format: functional, Mus musculus; conditions: route intraperitoneal; how it was run: as §3
P388 [28] = assay: In vivo antileukemic activity against P388 lymphocytic leukemia at a dose of 25 mg/kg administered intraperitoneally expressed as log of the number of tumor cells (cell kill); format: ADME, organism-based; set-up: dose 25 mg/kg, route intraperitoneal; conditions: mouse, ip; how it was run: as §1
P388 [29] = assay: In vivo antileukemic activity against P388 lymphocytic leukemia at a dose of 50 mg/kg administered intraperitoneally expressed as log of the number of tumor cells (cell kill); format: ADME, organism-based; set-up: dose 50 mg/kg, route intraperitoneal; conditions: mouse, ip; how it was run: as §1
P388 [30] = assay: In vivo antileukemic activity against P388 lymphocytic leukemia at a dose of 400 mg/kg administered intraperitoneally expressed as log of the number of tumor cells (cell kill); format: ADME, organism-based; set-up: dose 400 mg/kg, route intraperitoneal; conditions: mouse, ip; how it was run: as §1
P388 [31] = assay: In vivo antileukemic activity against P388 lymphocytic leukemia at a dose of 240 mg/kg administered intraperitoneally expressed as ratio of survival of treated compared to untreated control animals; format: functional, Mus musculus; conditions: route intraperitoneal; how it was run: as §2
P388 [32] = assay: In vivo antileukemic activity against P388 lymphocytic leukemia at a dose of 240 mg/kg administered intraperitoneally expressed as weight change of treated to control animals; format: functional, Mus musculus; conditions: route intraperitoneal; how it was run: as §3
P388 [33] = assay: In vivo antileukemic activity against P388 lymphocytic leukemia at a dose of 240 mg/kg administered intraperitoneally expressed as log of the number of tumor cells (cell kill); format: ADME, organism-based; set-up: dose 240 mg/kg, route intraperitoneal; conditions: mouse, ip; how it was run: as §1

Structure (SMILES) | T/C (P388 [13]) [%] | Weight change (P388 [14]) [g] | KE (P388 [15]) | T/C (P388 [16]) [%] | Weight change (P388 [17]) [g] | Weight change (P388 [19]) [g] | KE (P388 [20]) | T/C (P388 [25]) [%] | T/C (P388 [26]) [%] | Weight change (P388 [27]) [g] | KE (P388 [28]) | KE (P388 [29]) | further results
CC(C)NC(=O)OCc1cn(C)c(-c2ccccc2)c1COC(=O)NC(C)C | – | – | – | – | – | – | – | – | – | – | – | – | KE (P388 [1]): 1.99; KE (P388 [2]): 0.32; KE (P388 [3]): -0.7; T/C (P388 [4]): 129%; Weight change (P388 [5]): -0.5 g; Weight change (P388 [6]): -1.9 g; KE (P388 [7]): 2.63; Weight change (P388 [8]): -3.4 g; T/C (P388 [9]): 145%; Weight change (P388 [10]): -3.2 g; T/C (P388 [11]): 181%; T/C (P388 [12]): 171%
CNC(=O)OCC1=CC[N+](C)([O-])C1COC(=O)NC (centres undefined) | 159 | -2.1 | 0.39 | 142 | -1.5 | -1.2 | 1.7 | 122 | 145 | -3.8 | -1.23 | 0.62 | T/C (P388 [18]): 143%; Weight change (P388 [21]): -2.4 g; Weight change (P388 [22]): -5.7 g; KE (P388 [23]): 1; T/C (P388 [24]): 150%; KE (P388 [30]): 0.34
C[N+]1([O-])CC=CC1 | – | – | – | – | – | – | – | – | – | – | – | – | T/C (P388 [31]): 108%; Weight change (P388 [32]): -0.2 g; KE (P388 [33]): -0.12
CC(C)NC(=O)OCC1=C(COC(=O)NC(C)C)C(C)(C)[N+](C)([O-])C1c1ccccc1 (centres undefined) | 107 | 0.7 | -1.54 | 108 | 0.9 | 0.1 | -1.53 | 100 | 107 | 2.1 | -1.64 | -1.53 | –
CC(C)NC(=O)OCC1=C(COC(=O)NC(C)C)C(c2ccccc2)[N+](C)([O-])C1 (centres undefined) | 134 | -1.5 | -1.21 | 115 | -0.6 | -0.1 | -0.11 | 109 | 116 | 1.6 | -1.5 | -1.16 | –
CC(C)NC(=O)OCC1=C(COC(=O)NC(C)C)C(c2ccccc2)N(C)C1 (centres undefined) | 225 | -2.2 | 0.84 | 121 | -2 | -0.9 | 5.18 | 136 | 145 | 0 | 0 | 0.53 | –
